Here are results for one compound from ChEMBL document CHEMBL1800016, “Novel thiazolidinedione derivatives with anti-obesity effects: dual action as PTP1B inhibitors and PPAR-γ activators” (Bioorg Med Chem Lett, 2010).

Data set [1] in a line: Inhibition of YOP assessed as p-nitrophenol release from pNPP substrate preincubated for 10 mins. Put shortly: (§1)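 IC50 values against the PTP panel, with enzymes prepared as described in the supplementary material. Values are means ± SD of two or more experiments.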
Data set [2] can be described thus: Selectivity ratio of IC50 for membrane proximal catalytic domain of LAR-D1 to IC50 for PTP1B.
Data set [3] concerns the target T1, Tyrosine-protein phosphatase non-receptor type 2 (Homo sapiens, UniProt P17706).
T1 sequence (P17706 whole entry): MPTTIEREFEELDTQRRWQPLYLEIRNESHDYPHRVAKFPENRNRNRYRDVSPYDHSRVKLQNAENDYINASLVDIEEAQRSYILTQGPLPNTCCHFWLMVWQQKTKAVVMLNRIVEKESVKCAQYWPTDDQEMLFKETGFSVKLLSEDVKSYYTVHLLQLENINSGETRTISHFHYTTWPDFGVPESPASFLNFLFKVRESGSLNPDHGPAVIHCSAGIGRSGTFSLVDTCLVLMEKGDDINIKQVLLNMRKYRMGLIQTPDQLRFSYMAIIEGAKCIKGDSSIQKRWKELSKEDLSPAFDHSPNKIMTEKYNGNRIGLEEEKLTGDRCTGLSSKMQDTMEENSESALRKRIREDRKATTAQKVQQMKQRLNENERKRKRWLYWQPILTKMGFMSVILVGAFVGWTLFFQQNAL
Nature of the data set: Inhibition of TC-PTP assessed as p-nitrophenol release from pNPP substrate preincubated for 10 mins. Put shortly:
as §1

In data set [4] the test system is Mus musculus. Put plainly: Toxicity in high fat diet-fed diabetic C57BL/6J Jms Slc mouse model assessed as change in weight of lung at 2.6 mg/day administered with food for 4 weeks. The following applies: in vivo, po, 672 h. The format is organism-based. Put shortly:
(§2)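 At the end of the 4 wk in-feed dosing (about 2.6 mg/day/mouse in HFD), liver, kidney and lung weights were compared across the lean LFD, HFD control and treated groups.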

Data set [5] relates to Mus musculus. Nature of the data set: Antiobesity activity in high fat diet-fed diabetic C57BL/6J Jms Slc mouse model assessed as weight gain/kcal at 2.6 mg/day administered with food for 4 weeks. The format is functional. Put shortly:
(§3)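 DIO male C57BL/6J Jms Slc mice were fed a 45%-fat HFD for 8 wk, then HFD with 0.1% w/w compound in feed (about 2.6 mg/day/mouse) for 4 wk. A 10%-fat LFD lean group ran throughout. Measures were weight gain, feed efficiency (weight gain/kcal ×100), and epididymal and retroperitoneal fat pad weights. n = 8/group; mean ± SEM; one-way ANOVA.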

Data set [6] in a line: Selectivity ratio of IC50 for yeast PTP1 to IC50 for PTP1B.
Data set [7] concerns Mus musculus. Put plainly: Toxicity in high fat diet-fed diabetic C57BL/6J Jms Slc mouse model assessed as change in weight of liver at 2.6 mg/day administered with food for 4 weeks. It is filed as organism-based. To be noted: in vivo, po, 672 h. Put shortly:
as §2

For data set [8], the system named is Mus musculus. Nature of the data set: Antiobesity activity in high fat diet-fed diabetic C57BL/6J Jms Slc mouse model assessed as decrease in serum triglyceride level at 2.6 mg/day administered with food for 4 weeks. The format is functional. Put shortly: (§4)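 DIO mice were fed HFD for 8 wk, then HFD containing 0.1% w/w compound (about 2.6 mg/day/mouse) for 4 wk. At the end of feeding, mice were deprived of food overnight. Serum total cholesterol, triglyceride and NEFA were then measured. Values are mean ± SEM.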

Data set [9] concerns Mus musculus. Put plainly: Antiobesity activity in high fat diet-fed diabetic C57BL/6J Jms Slc mouse model assessed as decrease in epididymal fat at 2.6 mg/day administered with food for 4 weeks. The format is functional. Put shortly:
as §3

Data set [10] addresses Tyrosine-protein phosphatase non-receptor type 6 (Homo sapiens, UniProt P29350). Nature of the data set: Inhibition of catalytic domain of SHP-1 expressed in Escherichia coli assessed as p-nitrophenol release from pNPP substrate preincubated for 10 mins. Put shortly:
as §1

Data set [11] concerns Mus musculus. Put plainly: Antiobesity activity in high fat diet-fed diabetic C57BL/6J Jms Slc mouse model assessed as decrease in total cholesterol level in serum at 2.6 mg/day administered with food for 4 weeks. The format is functional. Put shortly: as §4
Data set [12] has as its target Receptor-type tyrosine-protein phosphatase F (Homo sapiens, UniProt P10586). Nature of the data set: Inhibition of membrane proximal catalytic domain of LAR-D1 assessed as p-nitrophenol release from pNPP substrate preincubated for 10 mins. Put shortly:
as §1

In data set [13] the test system is Mus musculus. Put plainly: Antiobesity activity in high fat diet-fed diabetic C57BL/6J Jms Slc mouse model assessed as decrease in non-esterified free fatty acid level in serum at 2.6 mg/day administered with food for 4 weeks. It is filed as functional. Put shortly: as §4

pIC50: −log10 of the molar value.

Chain of Tyrosine-protein phosphatase non-receptor type 6 (P29350 whole entry, the tested form may be a part): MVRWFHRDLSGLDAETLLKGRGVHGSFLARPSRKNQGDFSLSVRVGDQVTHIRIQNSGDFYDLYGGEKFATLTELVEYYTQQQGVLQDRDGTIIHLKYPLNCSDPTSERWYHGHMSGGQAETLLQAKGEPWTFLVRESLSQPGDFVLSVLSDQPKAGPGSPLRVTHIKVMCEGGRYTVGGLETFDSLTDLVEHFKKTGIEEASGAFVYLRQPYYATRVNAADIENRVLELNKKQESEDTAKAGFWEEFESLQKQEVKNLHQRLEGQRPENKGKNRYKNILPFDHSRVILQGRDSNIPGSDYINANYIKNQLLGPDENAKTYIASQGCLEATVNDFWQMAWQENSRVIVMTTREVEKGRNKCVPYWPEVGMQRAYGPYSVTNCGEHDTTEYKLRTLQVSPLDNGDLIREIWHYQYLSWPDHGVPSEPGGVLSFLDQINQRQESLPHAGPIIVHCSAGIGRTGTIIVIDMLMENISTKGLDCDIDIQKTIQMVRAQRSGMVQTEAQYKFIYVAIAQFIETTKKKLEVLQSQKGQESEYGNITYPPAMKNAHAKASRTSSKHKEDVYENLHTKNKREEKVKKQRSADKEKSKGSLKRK
Chain of Receptor-type tyrosine-protein phosphatase F (P10586 whole entry, the tested form may be a part): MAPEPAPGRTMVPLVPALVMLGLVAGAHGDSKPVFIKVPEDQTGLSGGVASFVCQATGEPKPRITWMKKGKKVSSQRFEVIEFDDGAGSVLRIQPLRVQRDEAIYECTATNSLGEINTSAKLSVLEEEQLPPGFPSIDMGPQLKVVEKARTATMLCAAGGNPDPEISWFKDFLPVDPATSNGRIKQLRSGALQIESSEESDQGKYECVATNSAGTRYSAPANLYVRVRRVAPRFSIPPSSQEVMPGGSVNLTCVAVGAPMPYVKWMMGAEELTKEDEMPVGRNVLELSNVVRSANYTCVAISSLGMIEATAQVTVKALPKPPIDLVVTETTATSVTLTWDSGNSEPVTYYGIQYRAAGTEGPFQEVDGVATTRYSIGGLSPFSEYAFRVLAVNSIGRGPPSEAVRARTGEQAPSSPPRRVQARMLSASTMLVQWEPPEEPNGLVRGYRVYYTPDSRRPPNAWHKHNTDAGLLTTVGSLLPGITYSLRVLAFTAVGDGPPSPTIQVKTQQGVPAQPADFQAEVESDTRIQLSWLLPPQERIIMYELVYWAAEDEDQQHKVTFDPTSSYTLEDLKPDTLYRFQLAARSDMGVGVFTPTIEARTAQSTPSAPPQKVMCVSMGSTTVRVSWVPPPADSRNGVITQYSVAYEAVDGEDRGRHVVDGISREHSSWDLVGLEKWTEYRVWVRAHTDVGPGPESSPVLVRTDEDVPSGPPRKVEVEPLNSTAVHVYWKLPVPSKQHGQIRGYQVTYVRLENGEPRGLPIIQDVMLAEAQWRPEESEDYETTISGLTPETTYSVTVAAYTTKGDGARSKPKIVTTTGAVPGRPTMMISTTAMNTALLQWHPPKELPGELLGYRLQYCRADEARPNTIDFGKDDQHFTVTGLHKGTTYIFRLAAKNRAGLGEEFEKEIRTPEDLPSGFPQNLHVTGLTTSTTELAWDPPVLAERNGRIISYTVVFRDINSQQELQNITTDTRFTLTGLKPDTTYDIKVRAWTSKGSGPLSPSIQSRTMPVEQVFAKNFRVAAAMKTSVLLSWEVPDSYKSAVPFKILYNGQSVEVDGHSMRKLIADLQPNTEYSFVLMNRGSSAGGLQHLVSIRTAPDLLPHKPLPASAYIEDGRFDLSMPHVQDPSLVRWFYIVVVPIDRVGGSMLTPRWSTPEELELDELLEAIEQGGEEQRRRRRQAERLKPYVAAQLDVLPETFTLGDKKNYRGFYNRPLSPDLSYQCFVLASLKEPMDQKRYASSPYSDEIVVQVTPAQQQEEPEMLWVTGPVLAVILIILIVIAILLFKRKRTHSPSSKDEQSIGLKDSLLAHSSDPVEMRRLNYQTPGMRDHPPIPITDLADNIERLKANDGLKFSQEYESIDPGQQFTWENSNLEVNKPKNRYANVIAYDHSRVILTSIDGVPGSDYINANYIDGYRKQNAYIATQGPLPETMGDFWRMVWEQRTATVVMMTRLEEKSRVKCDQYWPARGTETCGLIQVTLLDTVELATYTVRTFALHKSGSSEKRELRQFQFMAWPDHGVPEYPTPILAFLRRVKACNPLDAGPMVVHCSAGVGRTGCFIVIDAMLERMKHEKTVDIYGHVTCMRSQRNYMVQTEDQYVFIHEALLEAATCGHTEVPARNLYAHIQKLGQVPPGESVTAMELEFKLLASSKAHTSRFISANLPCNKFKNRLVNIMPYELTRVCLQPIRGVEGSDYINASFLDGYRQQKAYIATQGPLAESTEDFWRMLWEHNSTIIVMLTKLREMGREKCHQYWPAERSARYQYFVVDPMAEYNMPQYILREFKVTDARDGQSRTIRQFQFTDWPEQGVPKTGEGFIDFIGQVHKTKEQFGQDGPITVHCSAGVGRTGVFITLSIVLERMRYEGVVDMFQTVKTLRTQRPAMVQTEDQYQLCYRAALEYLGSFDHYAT

For the compound `Cc1ccc(S(=O)(=O)Oc2cc(OCc3ccc(C(F)(F)F)cc3)c(/C=C3\SC(=O)NC3=O)cc2Br)cc1`, the pIC50 in [1] is 5.41; in data set [3] it was 4.72; in data set [10], 5.52; in data set [12] it was less than 4.00. The Ratio IC50 in [2] and in data set [6] was more than 10 each time. Also, the Activity entry is “Non-toxic” in the data set with Mus musculus [4]; “Non-toxic” in the data set on Mus musculus [7]; 76 mg/dL with Mus musculus [8]; 1.29 g in the data set with Mus musculus [9]; 124 mg/dL in the data set on Mus musculus [11]; 0.2 mM in the data set with Mus musculus [13]. For the same compound, the feed efficiency in the data set with Mus musculus [5] is 0.57 g/100 kcal.
